# Assay outcomes: PubChem, several laboratories
# PfM18AAP inh: blocks P. falciparum M18 aspartyl aminopeptidase. recombinant PfM18AAP, H-Glu-NHMec fluorogenic cleavage. inhibition, % at 7.35 µM. actives 1.2% (n = 290,000);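 active means inhibition above the campaign mean inhibition over all tested compounds plus 3 SD, cut at about 28% in these data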;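 further: 0% = plate median of test compound wells and 100% = 2 mM ZnCl2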
# Wee1 stabilizer: human Wee1 degradation inhibition, primary screen; P30291; HeLa Luc-Wee1K328M stability, luciferase luminescence; 100% = proteasome inhibitor MG132 effect; reporter increase, % at 5 µM; actives 1.2% (n = 220,000); AID 1321;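 active means activation above the mean of all tested compounds plus 3 SD, set per screening run, cut at about 8.8% in these data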;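 further: cells exposed to compound for 20 h before luminescence read; 0% = DMSO alone and 100% = MG132 at 30 µM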
# Target sequence (P30291 whole entry K328M): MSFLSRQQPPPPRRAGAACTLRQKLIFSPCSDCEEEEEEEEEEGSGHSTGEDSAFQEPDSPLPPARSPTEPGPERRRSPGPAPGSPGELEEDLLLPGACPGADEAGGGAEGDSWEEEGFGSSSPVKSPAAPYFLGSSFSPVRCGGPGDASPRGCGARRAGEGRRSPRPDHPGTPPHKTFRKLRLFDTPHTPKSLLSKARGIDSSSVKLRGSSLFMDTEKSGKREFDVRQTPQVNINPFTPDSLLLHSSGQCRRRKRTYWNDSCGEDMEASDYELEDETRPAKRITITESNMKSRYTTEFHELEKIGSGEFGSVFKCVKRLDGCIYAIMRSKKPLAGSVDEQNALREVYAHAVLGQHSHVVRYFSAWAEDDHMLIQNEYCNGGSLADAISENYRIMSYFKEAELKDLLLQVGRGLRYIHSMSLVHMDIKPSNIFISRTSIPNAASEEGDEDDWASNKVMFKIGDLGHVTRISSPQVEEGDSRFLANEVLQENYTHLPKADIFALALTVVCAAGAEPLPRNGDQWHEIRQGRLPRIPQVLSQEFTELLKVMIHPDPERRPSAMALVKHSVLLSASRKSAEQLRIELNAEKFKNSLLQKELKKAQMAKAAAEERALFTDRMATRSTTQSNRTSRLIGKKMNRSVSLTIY
# TNF necrop inh: inhibitors of TNF-alpha induced necroptosis in Jurkat FADD-/- cells. Jurkat FADD-/- TNF necroptosis rescue, ATP luminescence, 24 h; 0 = TNF only, 100 = no-TNF cells. activation (protection from cell death), % at 10 µM. actives 0.068% (n = 220,000). AID 463075;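 active means activation, meaning protection from cell death, of at least 50% relative to plate controls; inactive means activation below 50%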;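 further: necroptosis triggered by 40 ng/mL TNF-alpha added together with compound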
# zVAD death inh: blocks zVAD induced death of L929 cells; L929 zVAD necroptosis rescue, ATP luminescence, 24 h; with zVAD 60 µM; viability rescue, % at 10 µM; actives 0.38% (n = 220,000); AID 1377;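 active means activation, scaled between plate controls, above about 75%, limit read from the data; inactive means activation under that limit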;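 further: 0% = zVAD with DMSO and 100% = DMSO alone without zVAD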
# RBBP9 inh: inhibitors of human serine hydrolase RBBP9 | recombinant RBBP9, FP-Rh probe fluorescence polarization | inhibition, % at 7.94 µM | actives 0.2% (n = 220,000) | AID 1515;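 active means inhibition above the campaign mean of all tested compounds plus 3 SD, cut at about 14% in these data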;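 further: plate controls were DMSO wells with RBBP9 for no effect and wells lacking RBBP9 protein for full effect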
#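 System: RBBP9 protein / Buffer or medium: Tris/NaCl buffer pH 8.0 with 0.1% Pluronic / Probe or stimulus: Serine-hydrolase probe FP-Rh, 375 nM pre-mixing / Dosing: 7.94 µM single dose, 0.794% DMSO / Times: enzyme-compound preincubation 30 min, then probe labeling 45 min, 25 °C / Technique: fluorescence polarization (mP), excitation 525 nm, emission 598 nm / Replication: singlicate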
# p97 inhibitor: human p97 ATPase inhibition | P55072 | recombinant p97 ATPase, Kinase-Glo ATP luminescence, 3 h | inhibition, % at 8 µM | actives 0.42% (n = 220,000) | AID 1481; in the data active means inhibition above about 15%;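 further: 0% = DMSO vehicle and 100% = wells lacking enzyme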
# Wee1 degr conf: confirmation of human Wee1 degradation inhibitors; shares compounds with Wee1 stabilizer; HeLa Luc-Wee1K328M degradation, luminescence; vehicle 0%, proteasome-blocked wells 100%; activation, % at 5 µM; actives 4% (n = 1,100); AID 1410; in the data active means activation above about 8.9%
# Starred values were filed as active, the others as inactive; x = no result shown. Sampled rows, rich in hits. Any-hit rate of the full collection: about 2.7%.
SMILES,PfM18AAP inh,Wee1 stabilizer,TNF necrop inh,zVAD death inh,RBBP9 inh,p97 inhibitor,Wee1 degr conf
O=C(CCN1C(=O)/C(=C/c2ccccc2F)SC1=S)NC1C=CS(=O)(=O)C1 (centres undefined),22,x,x,x,x,x,x
CCN1CCN(C(c2cccs2)C(C)NS(=O)(=O)c2ccc(C)cc2)CC1 (centres undefined),1,-1,0,-2,-12,-8,x
Cc1ccc(-n2cc(CN3CCC(O)(c4ccccn4)CC3)c(-c3ccc(F)cc3)n2)cc1,1,-1,7,2,3,4,x
CCOc1ccc(/C=C/C(=O)Oc2ccc(OC)cc2)cc1,2,x,x,x,x,x,x
NS(=O)(=O)c1ccc(NC(=O)CN2C(=O)c3ccccc3C2=O)cc1,-3,19*,2,-1,4,-1,-2
CCC(=O)Nc1cccc2cccnc12,-7,-3,0,2,4,4,x
CCOc1ccc(NS(=O)(=O)c2ccc(NS(=O)(=O)c3ccccc3)cc2)cc1,-10,2,0,-1,2,-1,x
CN(C(=O)COc1ccc(Oc2ccccc2)cc1)C1CCS(=O)(=O)C1 (centres undefined),-5,x,x,x,x,x,x
COc1ccc(OCC(=O)Nc2nc3c(s2)CCCC3)cc1,11,x,x,x,x,x,x
COc1ccccc1CN1CC(C(=O)N(C)Cc2[nH]c3ccccc3c2C)CCC1=O (centres undefined),2,x,x,x,x,x,x
COc1ccc2cc(C3CC(c4ccco4)=NN3S(=O)(=O)c3ccccc3)c(Cl)nc2c1 (centres undefined),-3,16*,4,0,-9,4,1
C(=N\Nc1nc2ccccc2s1)/c1ccccn1,11,-4,-21,31,4,-29,x
O=[N+]([O-])c1c(NCCO)cc(N2CCCCCC2)c2nonc12,-1,x,x,x,x,x,x
COc1ccc(-c2nn(-c3ccccc3)cc2/C=N/N2C(=O)CSC2=S)cc1,26,1,-12,0,-11,5,x
O=C(CN1C(=O)c2ccccc2S1(=O)=O)Nc1ccc(S(=O)(=O)N2CCCC2)cc1,4,0,-2,0,6,3,x
CCN(CC)c1ccc(/C=N/NC(=O)c2ccoc2C)cc1,-7,16*,-3,5,-3,-13,0
CC(C)(C)Sc1ccccc1S(=O)(=O)C(C)(C)C,1,13*,1,0,1,-3,-2
O=C(NCc1ccco1)/C(=C\c1ccco1)NC(=O)c1cccs1,11,30*,-1,-2,-4,-2,4
CC(C)/C=N/Nc1nc2c(c(=O)n(C)c(=O)n2C)n1C,16,12*,5,1,6,7,0
CC(C)CSc1nnc2c3ccccc3n(C)c2n1,-1,x,x,x,x,x,x
CCCCC(=O)Nc1cccc(NC(=O)c2cccnc2Cl)c1,4,2,3,0,2,3,x
CCS(=O)(=O)N1Cc2ccccc2CC1C(=O)Nc1ccc(F)cc1 (centres undefined),8,15*,2,0,-10,-5,0
O=C(C1=NN[C@@H]2C(=O)N(Cc3ccccc3)C(=O)[C@H]12)c1ccc(F)cc1,3,11*,6,0,5,7,-3
Cc1ccccc1NC(=O)NC(N)=O,-1,14*,-1,6,-9,-1,-2
O=S(=O)(c1ccc(Oc2ncnc3scc(-c4ccccc4)c23)cc1)N1CCOCC1,1,19*,-14,0,-11,0,0
COC(=O)C(Cc1c[nH]c2ccccc12)NC(C)=O (centres undefined),-14,11*,-2,1,0,4,-2
O=C(/C=C/Nc1ccc(Oc2ccccc2)cc1)c1ccco1,7,3,-5,-1,-6,-2,x
Cc1ccc2nc(-c3ccc(NC(=S)NC4CC(C)(C)NC(C)(C)C4)cc3)sc2c1,2,20*,-14,-2,-5,7,3
c1ccc2[nH]c(NN=C3CCCCCC3)nc2c1,25,17*,2,2,2,3,3
Cn1c(SCC(=O)N2CCOCC2)nc2c(c1=O)SCC2,-2,x,x,x,x,x,x
